According to ChEMBL document CHEMBL1811765, “Synthesis, biological evaluation, and molecular modeling of cinnamic acyl sulfonamide derivatives as novel antitubulin agents” (Bioorg Med Chem, 2011):
Converted amounts (≈) assume the structure as drawn.

How the values were obtained:
[1] = Inhibition of bovine brain tubulin polymerization after 20 mins by turbidimetric analysis; design: species or system Bos taurus
Outline: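 Tubulin at 10 µM in glutamate buffer was preincubated with varying compound concentrations at 30 °C, then cooled to 0 °C. GTP was added, the mix moved to 0 °C cuvettes and warmed to 30 °C, and assembly was followed turbidimetrically.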

B16-F10 [2] = test: Antiproliferative activity against mouse B16F10 cells after 48 hrs by MTT based ELISA assay; assay type: functional, cell-based; conditions: B16-F10, 48 h
Outline: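 B16-F10 cells grown to log phase in RPMI 1640 with 10% FBS, seeded at 2 × 10⁴ cells/mL and incubated 24 h at 37 °C, 5% CO₂ before treatment. Read-out was absorbance at 570 nm after an overnight incubation at 37 °C. Three replicate wells per concentration, each assay run at least three times. IC50 reported.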

B16-F10 [3] = test: Cell cycle arrest in mouse B16F10 cells assessed as accumulation at S phase at 1 ug/ml after 24 hrs by flow cytometry analysis (reference value: 9.40%); assay type: functional
B16-F10 [4] = test: Cell cycle arrest in mouse B16F10 cells assessed as accumulation at G2/M phase at 1 ug/ml after 24 hrs by flow cytometry analysis (reference value: 17.03%); assay type: functional
B16-F10 [5] = test: Cell cycle arrest in mouse B16F10 cells assessed as accumulation at G0/G1 phase at 1 ug/ml after 24 hrs by flow cytometry analysis (reference value: 48.57%); assay type: functional
B16-F10 [6] = test: Cell cycle arrest in mouse B16F10 cells assessed as accumulation at S phase at 5 ug/ml after 24 hrs by flow cytometry analysis (reference value: 9.40%); assay type: functional
B16-F10 [7] = test: Cell cycle arrest in mouse B16F10 cells assessed as accumulation at G2/M phase at 5 ug/ml after 24 hrs by flow cytometry analysis (reference value: 17.03%); assay type: functional
B16-F10 [8] = test: Cell cycle arrest in mouse B16F10 cells assessed as accumulation at G0/G1 phase at 5 ug/ml after 24 hrs by flow cytometry analysis (reference value: 48.57%); assay type: functional

Compound | IC50 [1] [µg/mL] | IC50 (B16-F10 [2]) [µg/mL] | also measured
O=C(/C=C/c1ccc(Cl)cc1)NS(=O)(=O)c1ccc(F)cc1 | 8.9 (≈ 26.2 µM) | 2 (≈ 5.89 µM) | –
COc1cc2c(c(OC)c1OC)-c1ccc(OC)c(=O)cc1[C@@H](NC(C)=O)CC2 [COLCHICINE] | – | – | Activity (B16-F10 [3]): 1.3%; Activity (B16-F10 [4]): 61.11%; Activity (B16-F10 [5]): 1.58%
O=C(/C=C/c1ccc(F)cc1)NS(=O)(=O)c1ccc(Br)cc1 | 14.7 (≈ 38.3 µM) | 2.8 (≈ 7.29 µM) | –
O=C(/C=C/c1ccccc1)NS(=O)(=O)c1ccc(Br)cc1 | 63 (≈ 172 µM) | 3.9 (≈ 10.6 µM) | –
O=C(/C=C/c1ccccc1)NS(=O)(=O)c1ccc(Cl)cc1 | 14.8 (≈ 46 µM) | 2.2 (≈ 6.84 µM) | –
O=C(/C=C/c1ccc([N+](=O)[O-])cc1)NS(=O)(=O)c1ccc(F)cc1 | 6.3 (≈ 18 µM) | 2.2 (≈ 6.28 µM) | –
Cc1ccc(S(=O)(=O)NC(=O)/C=C/c2ccc(Cl)cc2)cc1 | 30 (≈ 89.3 µM) | 4.6 (≈ 13.7 µM) | –
Cc1ccc(S(=O)(=O)NC(=O)/C=C/c2ccc(F)cc2)cc1 | 40 (≈ 125 µM) | 4.8 (≈ 15 µM) | –
CN(C)c1ccc(/C=C/C(=O)NS(=O)(=O)c2ccccc2)cc1 | 26 (≈ 78.7 µM) | 2.3 (≈ 6.96 µM) | –
O=C(/C=C/c1ccc(F)cc1)NS(=O)(=O)c1ccc(F)cc1 | 2.4 (≈ 7.42 µM) | 0.8 (≈ 2.47 µM) | Activity (B16-F10 [3]): 9.08%; Activity (B16-F10 [6]): 4.22%; Activity (B16-F10 [7]): 49%; Activity (B16-F10 [4]): 30.21%; Activity (B16-F10 [8]): 5.65%; Activity (B16-F10 [5]): 26.7%
COc1ccc(/C=C/C(=O)NS(=O)(=O)c2ccccc2)cc1 | 160 (≈ 504 µM) | 13.2 (≈ 41.6 µM) | –
CN(C)c1ccc(/C=C/C(=O)NS(=O)(=O)c2ccc(Br)cc2)cc1 | 34 (≈ 83.1 µM) | 4.2 (≈ 10.3 µM) | –
O=C(/C=C/c1ccccc1)NS(=O)(=O)c1ccc(F)cc1 | 4.5 (≈ 14.7 µM) | 2.1 (≈ 6.88 µM) | –
O=C(/C=C/c1ccc([N+](=O)[O-])cc1)NS(=O)(=O)c1ccc(Br)cc1 | 163 (≈ 396 µM) | 13.9 (≈ 33.8 µM) | –
O=C(/C=C/c1ccc(Cl)cc1)NS(=O)(=O)c1ccc(Cl)cc1 | 9.3 (≈ 26.1 µM) | 2.5 (≈ 7.02 µM) | –
COc1ccc(/C=C/C(=O)NS(=O)(=O)c2ccc(C)cc2)cc1 | 146 (≈ 441 µM) | 12.2 (≈ 36.8 µM) | –
COc1ccc(/C=C/C(=O)NS(=O)(=O)c2ccc(F)cc2)cc1 | 45 (≈ 134 µM) | 5.1 (≈ 15.2 µM) | –
Cc1ccc(S(=O)(=O)NC(=O)/C=C/c2ccccc2)cc1 | 152 (≈ 504 µM) | 13.8 (≈ 45.8 µM) | –
O=C(/C=C/c1ccccc1[N+](=O)[O-])NS(=O)(=O)c1ccccc1 | 74 (≈ 223 µM) | 6 (≈ 18.1 µM) | –
Cc1ccc(S(=O)(=O)NC(=O)/C=C/c2ccccc2[N+](=O)[O-])cc1 | 102 (≈ 294 µM) | 10.3 (≈ 29.7 µM) | –
O=C(/C=C/c1ccccc1[N+](=O)[O-])NS(=O)(=O)c1ccc(F)cc1 | 69 (≈ 197 µM) | 6 (≈ 17.1 µM) | –

Compound | IC50 [1] [µg/mL] | IC50 (B16-F10 [2]) [µg/mL] | also measured
CN(C)c1ccc(/C=C/C(=O)NS(=O)(=O)c2ccc(Cl)cc2)cc1 | 14 (≈ 38.4 µM) | 2.8 (≈ 7.67 µM) | –
O=C(/C=C/c1ccc(Br)cc1)NS(=O)(=O)c1ccc(Br)cc1 | 53 (≈ 119 µM) | 5.1 (≈ 11.5 µM) | –
O=C(/C=C/c1ccc([N+](=O)[O-])cc1)NS(=O)(=O)c1ccccc1 | 50 (≈ 150 µM) | 4.8 (≈ 14.4 µM) | –
COc1ccc(/C=C/C(=O)NS(=O)(=O)c2ccc(Cl)cc2)cc1 | 52 (≈ 148 µM) | 5.3 (≈ 15.1 µM) | –
O=C(/C=C/c1ccc(F)cc1)NS(=O)(=O)c1ccccc1 | 4.5 (≈ 14.7 µM) | 2.1 (≈ 6.88 µM) | –
O=C(/C=C/c1ccccc1[N+](=O)[O-])NS(=O)(=O)c1ccc(Cl)cc1 | 78 (≈ 213 µM) | 6.6 (≈ 18 µM) | –
Cc1ccc(S(=O)(=O)NC(=O)/C=C/c2ccc([N+](=O)[O-])cc2)cc1 | 151 (≈ 436 µM) | 13.5 (≈ 39 µM) | –
COc1ccc(/C=C/C(=O)NS(=O)(=O)c2ccc(Br)cc2)cc1 | 53 (≈ 134 µM) | 5.8 (≈ 14.6 µM) | –
CN(C)c1ccc(/C=C/C(=O)NS(=O)(=O)c2ccc(F)cc2)cc1 | 10 (≈ 28.7 µM) | 2.3 (≈ 6.6 µM) | –
Cc1ccc(S(=O)(=O)NC(=O)/C=C/c2ccc(Br)cc2)cc1 | 137 (≈ 360 µM) | 12.1 (≈ 31.8 µM) | –
O=C(/C=C/c1ccc(Br)cc1)NS(=O)(=O)c1ccc(Cl)cc1 | 55 (≈ 137 µM) | 5.2 (≈ 13 µM) | –
O=C(/C=C/c1ccccc1)NS(=O)(=O)c1ccccc1 | 37 (≈ 129 µM) | 3.5 (≈ 12.2 µM) | –
O=C(/C=C/c1ccc(Br)cc1)NS(=O)(=O)c1ccccc1 | 74 (≈ 202 µM) | 3.9 (≈ 10.6 µM) | –
O=C(/C=C/c1ccc(Br)cc1)NS(=O)(=O)c1ccc(F)cc1 | 3.8 (≈ 9.89 µM) | 1.2 (≈ 3.12 µM) | –
Cc1ccc(S(=O)(=O)NC(=O)/C=C/c2ccc(N(C)C)cc2)cc1 | 37 (≈ 107 µM) | 4.3 (≈ 12.5 µM) | –
O=C(/C=C/c1ccccc1[N+](=O)[O-])NS(=O)(=O)c1ccc(Br)cc1 | 134 (≈ 326 µM) | 12.6 (≈ 30.6 µM) | –
COc1ccc(/C=C\c2cc(OC)c(OC)c(OC)c2)cc1O [COMBRETASTATIN A4] | 0.7 (≈ 2.21 µM) | – | –
O=C(/C=C/c1ccc(Cl)cc1)NS(=O)(=O)c1ccc(Br)cc1 | 10.8 (≈ 27 µM) | 2.8 (≈ 6.99 µM) | –
O=C(/C=C/c1ccc([N+](=O)[O-])cc1)NS(=O)(=O)c1ccc(Cl)cc1 | 134 (≈ 365 µM) | 13.7 (≈ 37.4 µM) | –
O=C(/C=C/c1ccc(F)cc1)NS(=O)(=O)c1ccc(Cl)cc1 | 4.5 (≈ 13.2 µM) | 2.6 (≈ 7.65 µM) | –
O=C(/C=C/c1ccc(Cl)cc1)NS(=O)(=O)c1ccccc1 | 15.3 (≈ 47.5 µM) | 2.2 (≈ 6.84 µM) | –
